From PubChem
SIAE inh = human SIAE inhibition, primary screen; Q9HAT2; inhibition, % at 9.66 µM; actives 0.69% (n = 370,000); SIAE FP-Rh probe binding, fluorescence polarization; AID 1053197;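 active = inhibition above a cutoff: mean of compounds within the control limits plus 3 SD of those, cut at about 17% in these data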
TCR-CD3 inh = human TCR-CD3 binding inhibition. TAMRA-labeled TCR probe fluorescence, biochemical. inhibition, % at 9.4 µM. actives 0.37% (n = 360,000). AID 651800; in the data active = inhibition above about 19%;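 note: recombinant mutant TCR 2C K166C tagged with TAMRA read by polarization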
HTRA1 inhibitor = inhibitors of human serine peptidase HTRA1. recombinant HTRA1, FP-rhodamine activity-based probe, fluorescence polarization. inhibition, % at 5.96 µM. actives 0.5% (n = 340,000). AID 504803; in the data active = inhibition above about 36%
Target sequence (Q92743 whole entry, looked up): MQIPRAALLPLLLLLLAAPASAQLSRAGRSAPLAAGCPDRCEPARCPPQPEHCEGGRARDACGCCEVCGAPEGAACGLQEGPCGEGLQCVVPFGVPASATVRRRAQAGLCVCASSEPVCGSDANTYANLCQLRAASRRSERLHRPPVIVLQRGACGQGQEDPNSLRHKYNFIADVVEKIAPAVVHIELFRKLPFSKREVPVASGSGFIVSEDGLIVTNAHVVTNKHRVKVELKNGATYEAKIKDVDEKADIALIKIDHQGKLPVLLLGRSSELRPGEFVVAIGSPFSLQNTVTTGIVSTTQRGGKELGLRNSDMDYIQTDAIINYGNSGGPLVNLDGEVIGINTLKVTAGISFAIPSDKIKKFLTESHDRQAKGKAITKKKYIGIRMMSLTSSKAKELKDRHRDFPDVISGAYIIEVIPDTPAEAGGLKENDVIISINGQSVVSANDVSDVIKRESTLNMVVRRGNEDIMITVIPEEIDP
Tn6 DDE FP = disrupts Tn6 cyclic peptide binding to fibrin D-Dimer-E complex; P02675; Fibrin DD(E) TRITC-Tn6 fluorescence polarization displacement; inhibition, % at 8.3 µM; actives 0.21% (n = 370,000); AID 720509;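 active = inhibition above a per-campaign cutoff: mean of compounds within control limits plus 3 SD, cut at about 15% in these data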
mABHD4 FP = inhibits mouse alpha/beta hydrolase domain 4 | Q8VD66 | purified mABHD4, FP-Rh probe fluorescence polarization | inhibition, % at 8.92 µM | actives 0.54% (n = 370,000) | AID 720543;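 active = inhibition exceeding the mean over every tested compound plus 3 SD, cut at about 30% in these data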
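assay system = mABHD4 protein | compound dosing = single nominal dose of 8.92 µM, 0.89% DMSO final | read-out basis = percent inhibition of probe binding, normalized to plate controls | schedule = Enzyme–compound pre-incubation 45 min, then probe 60 min, both 25 °C | detection = fluorescence polarization, excitation 525 nm, emission 598 nm, BODIPY TMR filters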
DDE Tn7 FP inh = inhibitors of Tn7 peptide binding to human fibrin DD(E); inhibition, % at 8.3 µM; FP displacement of FITC-Tn7 peptide from fibrin DD(E); 0% = median of compound wells per plate; P02675; actives 0.13% (n = 370,000);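 active = inhibition above the mean of compounds falling within the control limits plus 3 SD of them, cut at about 14% in these data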
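assay system = human clot-derived fibrin DD(E) complex | quantity = Fibrin-DD(E) at 2 µM final | timing = 10 min preincubation, 3 h with tracer, room temperature | signal = fluorescence polarization | measure = percent inhibition | benchmarks = high control wells with 10 µM unlabelled Aha-Tn7 peptide (full inhibition) | replicates = singlicate testing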
SIAE confirm = human SIAE inhibition, confirmation. shares compounds with SIAE inh. SIAE FP-Rh activity-based probe, fluorescence polarization. inhibition, % at 9.66 µM. actives 13% (n = 2,300). AID 1117263;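 active = mean inhibition of the replicates above the hit cutoff set in the primary screen, cut at about 17% in these data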;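 note: inhibitors lower polarization as more probe stays unbound to SIAE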
Hits are given with their value; 0 = inactive; - = no result shown. The list is not random: actives were taken first. Their share in the collection is about 1.8%.

SMILES	SIAE inh	TCR-CD3 inh	HTRA1 inhibitor	Tn6 DDE FP	mABHD4 FP	DDE Tn7 FP inh	SIAE confirm
CCC(C(=O)Nc1ccccc1N1CCCC1)c1cccc(OC)c1 (configuration not stated)	0	-	-	0	0	0	-
CCOc1ccc(CSC(=N)N)cc1	0	0	0	0	0	0	-
O=C(/C=C/c1ccco1)NC(=S)Nc1cccc([N+](=O)[O-])c1	22.7	0	0	0	0	0	0
c1cc2c3c(cccc3c1)NC(c1ccc3c(c1)OCO3)N2	28	0	0	0	0	0	0
COC(=O)[C@]12C[C@H](CC(=O)NCc3cccs3)C(=O)N(Cc3ccc(Cl)cc3Cl)C1=C[C@H](C(C)(C)C)O[C@@H]2C	0	-	-	0	0	0	-
COc1ccc(NC(=O)N(C)C[C@H]2Oc3c(NC(=O)c4ccncc4)cccc3C(=O)N([C@H](C)CO)C[C@@H]2C)cc1	22.9	0	0	0	0	0	0
C[C@H](CO)N1C[C@H](C)[C@@H](CN(C)S(=O)(=O)c2ccc(F)cc2)Oc2ccc(NC(=O)Nc3ccc4c(c3)OCO4)cc2C1=O	22.0	0	0	0	0	0	0
CC(/C=C/c1ccc(N(C)C)cc1)=N\N=C1\NC(=O)CC(C(=O)Nc2ccccc2)S1 (configuration not stated)	19.1	0	0	0	0	0	0
Cc1ccc(-n2c3c(cc(C(=O)NCCCN4CCOCC4)c2=O)C(=O)CC(C)(C)C3)cc1	18.9	0	0	0	0	0	0
CN(C(=O)CNC(=O)c1ccccc1OCC(=O)Nc1ccc(Br)cc1)c1ccccc1	0	-	-	0	0	0	-
Nc1cccc2c3c(oc12)CCCC3	18.2	0	0	0	0	0	0
NC(=O)c1ncn([C@@H]2O[C@H](C(=O)N[C@H](Cc3ccccc3)C(=O)N3CCN(CC(=O)Nc4ccccn4)CC3)[C@@H](O)[C@H]2O)n1	44.2	0	-	0	0	0	38.5
CC(C)[C@H](CO)NC(=O)[C@H]1O[C@@H](n2ccc(=O)[nH]c2=O)[C@H](O)[C@@H]1O	69.8	0	-	0	0	0	55.0
COc1cc(Cn2nnc3ccccc32)cc(Br)c1O	23	0	0	0	0	0	0
C=C(C)c1cccc(C(C)(C)NC(=O)Nc2ccc3[nH]c(=O)[nH]c3c2)c1	18.5	0	0	0	0	0	0
COc1cc2ccccc2cc1C(=O)N1CCN(C(C)=O)CC1	21.7	0	0	0	0	0	0
OCCN1CCCC12CCC(c1ccccc1)CC2 (configuration not stated)	0	-	-	0	0	0	-
COC(=O)C1CN(Cc2ccc(C)cc2)CCS(=O)(=O)N1Cc1cn(Cc2ccc(F)cc2)nn1 (configuration not stated)	60.4	-	-	0	0	0	0
CCC1CCC(N2CCN(c3ccc(F)cc3)CC2)CC1 (configuration not stated)	17.1	0	0	0	0	0	0
Nn1c(SCC(=O)N2CCOCC2)nnc1-c1cc(-c2ccc(Cl)cc2)n[nH]1	0	-	-	0	0	0	-
O=C(NCCc1c[nH]c2ccccc12)OCc1cn(Cc2ccc(F)cc2F)nn1	0	-	-	0	0	0	-
NC(N)=NS(=O)(=O)c1ccc(NC(=S)NC(=O)/C=C/c2ccco2)cc1	0	0	0	0	0	0	-
CNC(=S)N(Cc1cccs1)Cc1cc2cc(OC)ccc2[nH]c1=O	42.4	0	0	0	0	0	72.6
O=C(N[C@H](Cc1ccccc1)C(=O)N1CCN(C(=O)N2CCCCC2)CC1)[C@H]1O[C@@H](n2ccc(=O)[nH]c2=O)[C@H](O)[C@@H]1O	0	0	-	0	0	0	-
O=C(c1ccc(Cn2c(=S)[nH]c3ccccc3c2=O)cc1)N1CCN(c2ccccn2)CC1	23	0	0	0	0	0	0
SMILES	SIAE inh	TCR-CD3 inh	HTRA1 inhibitor	Tn6 DDE FP	mABHD4 FP	DDE Tn7 FP inh	SIAE confirm
CCOC(=O)[C@@]12CCCC=C1N(CCc1ccc(Cl)cc1)C(=O)[C@H]2CC(=O)NCc1ccccc1	0	-	-	0	0	0	-
O=C(CN1C(=O)C2(OCCCO2)c2ccccc21)NCc1ccccc1Cl	0	-	-	0	0	0	-
CC(Sc1nnc(NCc2ccccc2)s1)C(=O)Nc1ccc2c(c1)C(=O)c1ccccc1C2=O (configuration not stated)	17.9	0	0	0	0	0	0
COc1cc(NC(=S)NCCc2c[nH]c3ccccc23)c(OC)cc1Cl	20.4	0	0	0	0	0	0
COC(=O)[C@]12C[C@H](CC(=O)N3CCN(C(=O)C4CC4)CC3)C(=O)N(CCc3ccc(OC)c(OC)c3)C1=C[C@H](C1CCCC1)O[C@@H]2C	0	-	-	0	0	0	-
CCOC(=O)c1ccc(N/C=C/C(=O)C(C)(C)C)cc1	0	0	0	0	0	0	-
COC(=O)[C@]12C[C@H](CC(=O)NCc3ccc(C)o3)C(=O)N(CCc3ccc(OC)c(OC)c3)C1=C[C@H](C(C)C)O[C@@H]2C1CC1	0	-	-	0	0	0	-
O=C(NNc1nc2ccccc2s1)Nc1ccc(Cl)c(Cl)c1	0	0	0	0	0	0	-
CCC1CCC2(CC1)NC(=O)N(CC(=O)NCc1ccccc1Cl)C2=O (configuration not stated)	17	0	0	0	0	0	0
O=C(NC(C(=O)N/N=C/c1cccc2ccccc12)c1n[nH]c(=O)c2ccccc12)c1ccccc1 (configuration not stated)	0	0	0	0	0	0	-
COc1c(OC(C)=O)ccc(/C=C/c2ccc3cccc(OCc4ccccc4)c3n2)c1[N+](=O)[O-]	27.5	0	0	0	0	0	0
O=C(CCn1nnc(-c2cccs2)n1)N1CCOCC1	0	-	-	0	0	0	-
O=C(NC(=S)Nc1cccc(S(=O)(=O)NC2=NCCC2)c1)c1cc(-c2ccco2)nc2ccccc12	0	0	0	0	0	0	-
CN(CCCCCCCCC(=O)/C=N/O)Cc1ccccc1	22.0	0	0	0	0	0	0
CCC1(c2ccccc2)NC(=S)N(c2cccc(C)c2C)N1 (configuration not stated)	17.4	0	0	0	0	0	0
COC(=O)[C@]12C[C@H](CC(=O)NCc3ccc(C)o3)C(=O)N(CCC3=CCCCC3)C1=C[C@H](C(C)C)O[C@@H]2C1CC1	0	-	-	0	0	0	-
CC(=O)Nc1ccc(C(=O)CN2C(=O)NC3(CCCCCC3)C2=O)c(F)c1	0	0	0	0	0	0	-
CCC(C#Cc1ccccc1)N(C)C(N)=NC(=O)/C=C/c1ccccc1 (configuration not stated)	0	-	-	0	0	0	-
COc1ccc(C(=O)O)nc1C	21.2	0	0	0	0	0	0
